Laboratory results reported in ChEMBL document CHEMBL2146361, “Identification of novel α7 nicotinic receptor ligands by in silico screening against the crystal structure of a chimeric α7 receptor ligand binding domain” (Bioorg Med Chem, 2012).

target: Neuronal acetylcholine receptor subunit alpha-7 (Homo sapiens, UniProt P36544); assay: Displacement of [3H]epibatidine from chimeric human alpha7-5-HT3A receptor expressed in HEK293 cells after 2 hrs by scintillation counter analysis; format: cell-based
Procedure, shortened: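 HEK293 cells grown in DMEM:F12 with 10% fetal calf serum at 37 °C, 7% CO₂, transiently transfected (PEI) and harvested after 2–3 days. 50 μg membranes incubated in 10 mM HEPES pH 7.4 with 3 nM [³H]epibatidine, ≥2 h at 4 °C, 10-point competition; non-specific binding with 3 mM (−)-nicotine.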

Neuronal acetylcholine receptor subunit alpha-7, sequence (P36544 23-502 limits assumed): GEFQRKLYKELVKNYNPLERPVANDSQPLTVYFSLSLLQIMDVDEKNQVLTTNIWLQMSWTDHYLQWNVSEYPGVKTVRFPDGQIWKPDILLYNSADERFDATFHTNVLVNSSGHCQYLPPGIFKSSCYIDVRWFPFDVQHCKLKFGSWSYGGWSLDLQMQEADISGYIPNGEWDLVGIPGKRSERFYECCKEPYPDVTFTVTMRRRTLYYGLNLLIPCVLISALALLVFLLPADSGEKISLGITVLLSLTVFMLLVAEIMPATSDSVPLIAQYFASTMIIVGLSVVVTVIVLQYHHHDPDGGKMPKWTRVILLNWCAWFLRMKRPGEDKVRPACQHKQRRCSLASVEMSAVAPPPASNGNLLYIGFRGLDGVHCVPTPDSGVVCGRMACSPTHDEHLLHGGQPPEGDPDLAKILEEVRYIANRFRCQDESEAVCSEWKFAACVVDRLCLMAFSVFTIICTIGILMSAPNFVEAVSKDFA

pKi | Compound | Ki | pKd
5.8 | COc1cc2c(cc1OC)C1CC(c3ccccc3)CCN1CC2 (configuration not stated) |  | 
5.2 | CN1CCc2[nH]c3ccccc3c2C1 |  | 
5.3 | CC1/C(=N/O)CC(c2ccccc2)N(C)C1c1ccccc1 (configuration not stated) |  | 
5.4 | CC1C(c2ccccc2)NC(c2ccccc2)C(C)C1(C)O (configuration not stated) |  | 
5.1 | CC1CC2(CCCCCC2)NCc2ccccc21 (configuration not stated) |  | 
5.7 | CC1CCN(CC(O)COc2ccc(-c3ccccc3)cc2)CC1 (configuration not stated) |  | 
 | Clc1ccc(C2CC3CCC2N3)cn1 (configuration not stated) [EPIBATIDINE] |  | 8.2
5.6 | N#CCOCC(O)C[n+]1ccccc1 (configuration not stated) |  | 

Compound | pKi | Ki | pKd
CC1CCN2CCc3c([nH]c4ccccc34)C2C1 (configuration not stated) | 6.4 | 400 nM | 
c1ccc(C2CN3CCC2CC3)cc1 (configuration not stated) | 6.7 | 200 nM | 
